Experimental data taken from publication PMC8682764 (Nucleic Acids Research, 2021).
Where a SMILES comes first, the peptide text is derived from it. Bridges are numbered along the chain shown (N, C = ends). [ ]: non-standard residue; d: D form. The star is where a group is joined. d(αMeK) = C[C@@](N)(CCCCN)C(=O)O; dPhg = N[C@@H](C(=O)O)c1ccccc1; Isobutyryl = CC(C)C(=O)*; Abu = CC[C@H](N)C(=O)O

B1: LANA 779–1049: GFP-LANA fragment 779–1049 (protein)
chain: QEQELEEQEQELEEQEQELEEQEQELEEQEQELEEQEQELEEQEQELEEQEQELEEQEQELEEQEVEEQEQEVEEQEQEQEEQELEEVEEQEQEQEEQEEQELEEVEEQEEQELEEVEEQEEQELEEVEEQEQQELEEVEEQEQQGVEQQEQETVEEPIILHGSSSEDEMEVDYPVVSTHEQIASSPPGDNTPDDDPQPGPSREYRYVLRTSPPHRPGVRMRRVPVTHPKKPHPRYQQPPVPYRQIDDCPAKARPQHIFYRRFLGKDGRRD
modifications: left off: GFP, end not stated, kept

What was measured:
[1] = tested on: WDR5 / MBP-LANAΔ33–888 interaction; assay: Co-precipitation of WDR5 with MBP-LANAΔ33–888; type: binding; conditions: co-precipitation with MBP-LANAΔ33–888, Coomassie blue detection
[2] = tested on: WDR5 in LANA/MLL1 complex; assay: Co-precipitation of ASH2L, RbBP5, WDR5 or MLL1-SET with MBP-LANAΔ33–888; type: binding; conditions: co-precipitation with MBP-LANAΔ33–888, immunoblot
[3] = tested on: WDR5 WIN binding pocket / MLL1-WDR5 interaction; conditions: cited from earlier work
WDR5 = assay: Co-IP of GFP-LANA regions with Flag-WDR5; type: binding; conditions: co-IP after expression in 293T cells, anti-Flag
Outline: (§1)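 Incubated overnight at 4°C with anti-Flag M2 (2 μg) agarose beads. Beads washed 3–6 times in lysis buffer and eluted in SDS buffer. Proteins resolved by SDS-PAGE and detected by western blot.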

MLL1 = assay: Co-IP of GFP-LANA regions with MLL1; type: binding; conditions: co-IP after expression in 293T cells, anti-Flag
Outline: as §1

| Molecule | effect on WDR5-LANA interaction [1] | exclusion of WDR5 from LANA/MLL1 complex [2] | MLL1-WDR5 interaction inhibition [3] | interaction with WDR5 (WDR5) | interaction with MLL1 (MLL1) |
| --- | --- | --- | --- | --- | --- |
| CC[C@@H]1NC(=O)[C@H](CCCN=C(N)N)NC(=O)[C@](C)(NC(=O)C(C)C)CCCCNC(=O)[C@@H](c2ccccc2)NC1=O [MM-401] (Isobutyryl-[d(αMeK)]R[Abu][dPhg]; lactam 1-C) | blocked the interaction of WDR5 with LANA | excluded nearly all WDR5 from the LANA/MLL1 complex | occupies the WDR5 WIN binding pocket and thereby inhibits MLL1-WDR5 interaction | – | – |
| B1 | – | – | – | interacted with LANA 779–1049 | did not |
